Test results: ChEMBL document CHEMBL4261600 (Eur J Med Chem, 2018)

How the values were obtained:
[1] = target: Phosphatidylinositol 3-kinase C2 domain-containing subunit gamma (Homo sapiens) (UniProt O75747); experiment: Binding affinity to wild-type human partial length PIK3C2G (M1 to I1446 residues) expressed in mammalian expression system assessed as remaining unbound target protein level at 1000 nM by Kinomescan method relative to control
Procedure, shortened: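 KINOMEscan binding panel of 468 kinases/mutants. Inhibitor was tested at a single concentration of 1 μM. Binding is reported as percent of control, defined relative to a DMSO control.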

[2] = target: Serine/threonine-protein kinase MAK (Homo sapiens) (UniProt P20794); experiment: Binding affinity to wild-type human partial length MAK (M1 to P314 residues) expressed in bacterial expression system assessed as remaining unbound target protein level at 1000 nM by Kinomescan method relative to control
Serine/threonine-protein kinase MAK (Homo sapiens), sequence (P20794 whole entry, the tested form may be a part): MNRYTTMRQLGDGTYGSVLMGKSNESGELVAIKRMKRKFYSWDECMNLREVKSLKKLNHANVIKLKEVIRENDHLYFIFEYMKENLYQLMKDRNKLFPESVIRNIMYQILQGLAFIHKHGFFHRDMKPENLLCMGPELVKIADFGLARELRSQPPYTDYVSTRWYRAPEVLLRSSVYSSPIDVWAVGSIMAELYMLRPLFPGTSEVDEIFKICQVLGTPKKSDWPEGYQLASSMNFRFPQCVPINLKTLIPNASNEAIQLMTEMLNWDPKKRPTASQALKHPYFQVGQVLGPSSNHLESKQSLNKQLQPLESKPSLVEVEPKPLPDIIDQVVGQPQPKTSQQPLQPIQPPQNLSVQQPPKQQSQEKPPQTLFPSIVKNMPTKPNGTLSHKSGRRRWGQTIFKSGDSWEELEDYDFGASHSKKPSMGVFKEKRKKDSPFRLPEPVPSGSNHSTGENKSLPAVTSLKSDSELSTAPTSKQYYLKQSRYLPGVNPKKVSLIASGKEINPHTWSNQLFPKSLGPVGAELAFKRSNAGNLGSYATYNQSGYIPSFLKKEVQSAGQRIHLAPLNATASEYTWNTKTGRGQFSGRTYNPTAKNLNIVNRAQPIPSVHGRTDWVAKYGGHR

Phosphatidylinositol 3-kinase C2 domain-containing subunit gamma (Homo sapiens), sequence (O75747 whole entry, the tested form may be a part): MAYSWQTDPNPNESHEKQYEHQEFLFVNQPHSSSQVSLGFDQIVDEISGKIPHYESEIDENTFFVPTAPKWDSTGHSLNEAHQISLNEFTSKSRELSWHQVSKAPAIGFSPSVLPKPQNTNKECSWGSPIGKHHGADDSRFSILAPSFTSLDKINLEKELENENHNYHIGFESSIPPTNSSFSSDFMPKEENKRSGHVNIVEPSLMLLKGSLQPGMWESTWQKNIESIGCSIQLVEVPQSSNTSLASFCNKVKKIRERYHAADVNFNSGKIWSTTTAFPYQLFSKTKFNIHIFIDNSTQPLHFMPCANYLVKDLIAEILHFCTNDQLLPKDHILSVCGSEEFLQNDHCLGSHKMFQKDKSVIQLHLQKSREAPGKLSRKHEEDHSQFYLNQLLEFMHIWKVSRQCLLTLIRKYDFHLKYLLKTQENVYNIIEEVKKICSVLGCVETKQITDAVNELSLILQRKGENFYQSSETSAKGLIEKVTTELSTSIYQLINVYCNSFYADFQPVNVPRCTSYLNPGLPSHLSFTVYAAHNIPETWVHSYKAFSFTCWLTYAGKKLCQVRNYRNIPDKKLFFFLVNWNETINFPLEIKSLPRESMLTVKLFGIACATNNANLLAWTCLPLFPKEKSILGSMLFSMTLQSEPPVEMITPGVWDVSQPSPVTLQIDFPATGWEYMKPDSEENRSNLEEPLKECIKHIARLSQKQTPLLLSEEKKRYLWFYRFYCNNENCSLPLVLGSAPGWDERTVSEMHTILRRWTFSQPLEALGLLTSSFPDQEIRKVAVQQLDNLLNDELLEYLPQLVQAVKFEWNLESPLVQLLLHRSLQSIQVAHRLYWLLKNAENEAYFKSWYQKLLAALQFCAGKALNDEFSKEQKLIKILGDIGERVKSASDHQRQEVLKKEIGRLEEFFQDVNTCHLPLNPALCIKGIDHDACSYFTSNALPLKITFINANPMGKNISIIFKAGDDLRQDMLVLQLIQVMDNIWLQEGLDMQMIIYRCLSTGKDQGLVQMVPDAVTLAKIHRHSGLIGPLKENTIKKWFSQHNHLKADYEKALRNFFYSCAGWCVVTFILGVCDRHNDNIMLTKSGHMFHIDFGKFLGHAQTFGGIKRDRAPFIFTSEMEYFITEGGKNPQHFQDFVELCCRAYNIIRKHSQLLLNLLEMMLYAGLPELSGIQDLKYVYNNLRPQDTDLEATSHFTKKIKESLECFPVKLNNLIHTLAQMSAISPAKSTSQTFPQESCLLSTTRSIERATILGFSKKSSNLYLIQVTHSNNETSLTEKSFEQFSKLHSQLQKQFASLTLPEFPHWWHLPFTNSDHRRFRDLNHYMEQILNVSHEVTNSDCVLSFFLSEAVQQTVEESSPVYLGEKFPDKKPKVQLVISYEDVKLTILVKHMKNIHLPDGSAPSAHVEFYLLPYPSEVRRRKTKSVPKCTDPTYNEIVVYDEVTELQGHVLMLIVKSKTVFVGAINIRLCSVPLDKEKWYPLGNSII

COCCN[C@H]1CC[C@H](Nc2cc(-c3csc(NCC4(C#N)CCOCC4)n3)c(Cl)cn2)CC1
Activity [1]: 80% | Activity [2]: 100%
